Experimental data pooled from the literature.
Each line is one published result; the experiments were not run side by side.
Effect on: cell growth or viability

SMILES | cell line | assay | setting | IC50
N[C@@H](CC(=O)N1CCN(C(c2ccc(F)cc2)c2ccc(F)cc2)CC1)C(=O)N1Cc2ccccc2C1 | Kasumi 1 | ATP luminescence | 48 h | 40800 nM
O=c1[nH]cc(F)c(=O)[nH]1 | MGC-803 | MTT | 48 h | 39000 nM
CC(C)C[C@H](NC(=O)[C@H](Cc1ccccc1)NC(=O)c1cnccn1)B(O)O | NCI-N87 | ATP luminescence |  | 9.1 nM
Cc1cnc(-c2ccc(-c3ccc(NC(=O)Nc4c(F)cc(F)cc4F)cc3F)c3c2C(=O)NC3)[nH]1 | Kasumi 1 |  |  | 22 nM
CC1=C(O)C(=O)C=C2C1=CC=C1[C@@]2(C)CC[C@@]2(C)[C@@H]3C[C@](C)(C(=O)OCCCCO)CC[C@]3(C)CC[C@]12C | MGC-803 | MTT | 48 h | 270 nM
C#C[C@@]1(O)[C@@H](COP(=O)(O)OC[C@H]2O[C@@H](n3cc(F)c(=O)[nH]c3=O)C[C@@H]2O)O[C@@H](n2ccc(N)nc2=O)[C@@H]1O | FM3A/0 | MTT | 72 h | 2.2 nM
CC1=C(O)C(=O)C=C2C1=CC=C1[C@@]2(C)CC[C@@]2(C)[C@@H]3C[C@](C)(C(=O)OCCCCCO)CC[C@]3(C)CC[C@]12C | MGC-803 | MTT | 48 h | 320 nM
Nc1ccn([C@@H]2O[C@H](CO)[C@@H](O)C2(F)F)c(=O)n1 | 143B | resazurin | 72 h | 8.9 nM
CC[C@H](C)C(=O)O[C@H]1C[C@H](O)C=C2C=C[C@H](C)[C@H](CC[C@@H](O)C[C@@H](O)CC(=O)O)[C@H]21 | SW480 | SRB | 72 h | > 200 µg/mL
C#C[C@@]1(O)[C@@H](CO)O[C@@H](n2ccc(N)nc2=O)[C@@H]1O | FM3A/0 | MTT | 72 h | 1.6 nM
O=C(c1ccc(OCCN2CCCCC2)cc1)c1c(-c2ccc(O)cc2)sc2cc(O)ccc12 | COS-7 | ATP luminescence |  | 20100 nM
CC1=C(O)C(=O)C=C2C1=CC=C1[C@@]2(C)CC[C@@]2(C)[C@@H]3C[C@](C)(C(=O)OCCCCCCCCO)CC[C@]3(C)CC[C@]12C | MGC-803 | MTT | 48 h | 380 nM
O=C(O)c1cc(O)c(O)c(O)c1 | PC-12 | MTT |  | > 100000 nM
CC1=C(O)C(=O)C=C2C1=CC=C1[C@@]2(C)CC[C@@]2(C)[C@@H]3C[C@](C)(C(=O)OCCCN4C(=O)C5C=CC=CC5C4=O)CC[C@]3(C)CC[C@]12C (stereo partly drawn) | MGC-803 | MTT | 48 h | 390 nM
CC[C@@H](C)[C@H](N)C(=O)N1Cc2ccccc2C1 | Kasumi 1 | ATP luminescence | 48 h | > 60000 nM
Cc1cccc(Nc2ccccc2C(=O)O)c1C | mouse Peritoneal macrophage | crystal violet | 72 h | > 200000 nM
Cc1cccc(-n2ncc(Br)c(Br)c2=O)c1 | NCI-H2030 | resazurin | 96 h | 370 nM
CC1=C(O)C(=O)C=C2C1=CC=C1[C@@]2(C)CC[C@@]2(C)[C@@H]3C[C@](C)(C(=O)OCCCCCCCO)CC[C@]3(C)CC[C@]12C | MGC-803 | MTT | 48 h | 400 nM
CC1(C)[C@@H](O)CC[C@]2(C)[C@H]3C(=O)C=C4[C@@H]5C[C@@](C)(C(=O)O)CC[C@]5(C)CC[C@@]4(C)[C@]3(C)CC[C@@H]12 | ECa-109 | MTT | 48 h | 19000 nM
CC(=O)OCCOC(=O)[C@]1(C)CC[C@]2(C)CC[C@]3(C)C4=CC=C5C(=CC(=O)C(O)=C5C)[C@]4(C)CC[C@@]3(C)[C@@H]2C1 | MGC-803 | MTT | 48 h | 410 nM
CCc1c2c(nc3ccc(O)cc13)-c1cc3c(c(=O)n1C2)COC(=O)[C@]3(O)CC | COS-7 | ATP luminescence |  | 131000 nM
